Measured values published in ChEMBL document CHEMBL4342514, “Azole Based Acetohydrazide Derivatives of Cinnamaldehyde Target and Kill Candida albicans by Causing Cellular Apoptosis” (ACS Med Chem Lett, 2020).
≈ marks a conversion by molar mass, not a printed value.

What was measured:
Candida albicans [1] = test: Fungicidal activity against fluconazole-susceptible Candida albicans assessed as growth inhibition by sub-culturing on Agar plate and incubated for 24 to 48 hrs; assay type: functional
In short: (§1)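 C. albicans clinical isolates were tested: 8 fluconazole-susceptible and 3 fluconazole-resistant. Isolates were called resistant at a fluconazole MIC ≥8 μg/mL, per CLSI 2012 interpretive guidelines. Compounds were diluted to test concentrations in 1% DMSO, which served as the negative control. Fluconazole was the positive control. Values are means per group.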

Candida albicans [2] = test: Antifungal activity against fluconazole-susceptible Candida albicans assessed as growth inhibition measured after 24 hrs by CLSI protocol based broth microdilution method; assay type: functional; in short: as §1
[3] = Hemolytic activity against horse erythrocytes at 4 to 125 ug/ml measured after 3 hrs by spectrophometric analysis; assay type: ADME, cell-based, Equus caballus, Erythrocyte; details: read-out: Activity
In short: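 Horse red blood cells exposed to compound. Hemolysis read as absorbance at 450 nm and expressed as % lysis relative to 1% Triton X-100, taken as 100% hemolysis.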

Candida albicans [4] = test: Induction of DNA damage in Candida albicans SC5314 assessed as apoptotic cells at 1/2 MIC measured after 3 hrs by TUNEL based confocal microscopy relative to control; assay type: functional
In short: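 SC5314 cells exposed to 1/2 MIC of compound, then TUNEL-labelled with fluorescent dUTP (Ex/Em 488/515 nm) and counterstained with Hoechst 33342 (Ex/Em 350/460 nm). Imaged by confocal laser scanning microscopy and scored as % TUNEL-positive nuclei against untreated control.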

Candida albicans [5] = test: Induction of apoptosis in Candida albicans SC5314 protoplasts assessed as viable cells at 1/2 MIC measured after 3 hrs by Annexin V-FITC/propidium iodide staining based flow cytometry (reference value: 96.3 %); assay type: functional
Candida albicans [6] = test: Antifungal activity against fluconazole-resistant Candida albicans assessed as growth inhibition measured after 24 hrs by CLSI protocol based broth microdilution method; assay type: functional; in short: as §1
Candida albicans [7] = test: Induction of apoptosis in Candida albicans SC5314 protoplasts assessed as late apoptotic cells at 1/2 MIC measured after 3 hrs by Annexin V-FITC/propidium iodide staining based flow cytometry (reference value: 0.06 +/- 0.01 %); assay type: functional
Candida albicans [8] = test: Antifungal activity against Candida albicans SC5314 assessed as effect on fungal cell viability by measuring dead cells at MIC measured after 3 hrs by Muse cell analyzer (reference value: 1.4 %); assay type: functional
In short: (§2)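 Candida albicans SC5314 cells at a density of 1 × 107 were exposed to each compound at its MIC. Live and dead cells were counted with the Muse Count & Viability kit. Untreated cells were the negative control and heat-killed cells the positive control. A cell size index was run in the same assay to separate cells from debris and non-nucleated cells.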

Candida albicans [9] = test: Induction of apoptosis in Candida albicans SC5314 protoplasts assessed as early apoptotic cells at 1/2 MIC measured after 3 hrs by Annexin V-FITC/propidium iodide staining based flow cytometry (reference value: 3.47 +/- 0.26 %); assay type: functional
Candida albicans [10] = test: Induction of apoptosis in Candida albicans SC5314 protoplasts assessed as necrotic cells at 1/2 MIC measured after 3 hrs by Annexin V-FITC/propidium iodide staining based flow cytometry (reference value: 0.15 +/- 0.03 %); assay type: functional
Candida albicans [11] = test: Antifungal activity against Candida albicans SC5314 assessed as effect on fungal cell viability by measuring live cells at MIC measured after 3 hrs by Muse cell analyzer (reference value: 98.6 %); assay type: functional
Candida albicans [12] = test: Fungicidal activity against fluconazole-resistant Candida albicans assessed as growth inhibition by sub-culturing on Agar plate and incubated for 24 to 48 hrs; assay type: functional; in short: as §1
Candida albicans [13] = test: Antifungal activity against Candida albicans SC5314 assessed as effect on fungal cell death at MIC measured after 3 hrs by Muse cell analyzer relative to control; assay type: functional; in short: as §2

| Compound | MFC (Candida albicans [1]) | MIC (Candida albicans [2]) | hemolysis at 3 h [3] | Activity (Candida albicans [4]) | Activity (Candida albicans [5]) | MIC (Candida albicans [6]) | Activity (Candida albicans [7]) | Activity (Candida albicans [8]) | Activity (Candida albicans [9]) | Activity (Candida albicans [10]) | Activity (Candida albicans [11]) | MFC (Candida albicans [12]) | Activity (Candida albicans [13]) |
| --- | --- | --- | --- | --- | --- | --- | --- | --- | --- | --- | --- | --- | --- |
| C(=C\c1nn[nH]n1)/c1ccccc1 | > 125 µg/mL | > 125 µg/mL |  |  |  |  |  |  |  |  |  |  |  |
| CCOC(=O)Cn1nnc(/C=C/c2ccccc2)n1 | > 125 µg/mL | > 125 µg/mL |  |  |  |  |  |  |  |  |  |  |  |
| COc1ccc(/C=N/NC(=O)Cn2nnc(/C=C/c3ccccc3)n2)cc1OC | 8 µg/mL (≈ 20.4 µM) | 2 µg/mL (≈ 5.1 µM) | 10 to 40% | 25 - 55% | 61.4% | 4 µg/mL (≈ 10.2 µM) | 24.93% | 55.2% | 9.69% | 4.55% | 44.8% | 8 µg/mL (≈ 20.4 µM) |  |
| CCOc1ccc(/C=N/NC(=O)Cn2nnc(/C=C/c3ccccc3)n2)cc1 | 8 µg/mL (≈ 21.3 µM) | 4 µg/mL (≈ 10.6 µM) | 10 to 40% | 25 - 55% | 59.9% | 8 µg/mL (≈ 21.3 µM) | 27.92% | 53.6% | 10.49% | 2.44% | 46.4% | 8 µg/mL (≈ 21.3 µM) |  |
| O=C(Cn1nnc(/C=C/c2ccccc2)n1)N/N=C/c1cccc([N+](=O)[O-])c1 | 1 µg/mL (≈ 2.65 µM) | 0.25 µg/mL (≈ 0.662 µM) | 10 to 40% | 25 - 55% | 35.3% | 0.5 µg/mL (≈ 1.32 µM) | 44.65% | 70.4% | 8.23% | 11.7% | 29.6% | 1 µg/mL (≈ 2.65 µM) |  |
| O=C(Cn1nnc(/C=C/c2ccccc2)n1)N/N=C/c1ccccc1 | > 125 µg/mL | 125 µg/mL (≈ 376 µM) |  |  |  | 125 µg/mL (≈ 376 µM) |  |  |  |  |  |  |  |
| O=C(Cn1nnc(/C=C/c2ccccc2)n1)N/N=C/c1ccc([N+](=O)[O-])cc1 | 1 µg/mL (≈ 2.65 µM) | 0.125 µg/mL (≈ 0.331 µM) | 10 to 40% | 25 - 55% | 33.8% | 0.5 µg/mL (≈ 1.32 µM) | 48.3% | 77.2% | 8.21% | 9.8% | 22.8% | 1 µg/mL (≈ 2.65 µM) | >75% |
| Cc1ccc(/C=N/NC(=O)Cn2nnc(/C=C/c3ccccc3)n2)cc1 | 16 µg/mL (≈ 46.2 µM) | 16 µg/mL (≈ 46.2 µM) | 10 to 40% | 25 - 55% | 71.3% | 16 µg/mL (≈ 46.2 µM) | 15.6% | 44.2% | 10.18% | 3.7% | 55.8% | 16 µg/mL (≈ 46.2 µM) |  |
